Assay results from PMC4104214 (Nuclear medicine and biology, 2014).

Columns and labels:
MAGL [1] = biological target: T1, MAGL (Mus musculus, UniProt O35678); test: Ex vivo whole brain uptake and pharmacological blocking in mice; set-up: species or system mouse (male C57BL/6); details: for whole brain uptake: conscious mice, iv tail vein, 2 and 40 min post injection
T1 sequence (O35678 1-303): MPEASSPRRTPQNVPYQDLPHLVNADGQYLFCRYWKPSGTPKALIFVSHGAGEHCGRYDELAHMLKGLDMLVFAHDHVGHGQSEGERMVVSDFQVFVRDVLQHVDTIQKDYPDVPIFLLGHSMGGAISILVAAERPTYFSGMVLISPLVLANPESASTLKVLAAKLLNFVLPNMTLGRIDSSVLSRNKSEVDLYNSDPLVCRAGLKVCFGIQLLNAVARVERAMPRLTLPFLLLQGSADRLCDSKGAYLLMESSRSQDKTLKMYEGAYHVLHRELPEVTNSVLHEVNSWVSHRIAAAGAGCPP
Summary of the method: (§1)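 They were killed at 2 and 40 min. The blocking group got matching unlabeled inhibitor (2.0 mg/kg ip, 5% DMSO/5% Tween80 saline) 30 min before and was killed at 40 min. Trunk blood and whole brain were weighed and gamma-counted, decay-corrected to injection. Results given as SUV, mean ± SD, Student t-test.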

MAGL [2] = biological target: T2, MAGL (Rattus norvegicus, UniProt Q8R431); test: Ex vivo brain uptake and pharmacological blocking in rats; set-up: species or system rat (male Sprague-Dawley)
T2 sequence (Q8R431 1-303): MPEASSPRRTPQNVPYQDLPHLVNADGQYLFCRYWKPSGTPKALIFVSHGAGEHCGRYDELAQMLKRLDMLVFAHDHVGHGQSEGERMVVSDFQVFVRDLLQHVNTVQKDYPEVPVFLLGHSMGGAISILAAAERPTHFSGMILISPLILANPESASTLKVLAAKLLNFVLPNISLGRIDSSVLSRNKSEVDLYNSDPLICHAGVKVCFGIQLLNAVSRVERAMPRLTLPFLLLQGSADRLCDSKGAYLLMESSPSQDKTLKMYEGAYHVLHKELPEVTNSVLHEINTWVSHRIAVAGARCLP
Summary of the method: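 Restrained conscious male Sprague-Dawley rats (330–370 g, n = 4/group) received 28–34 MBq of tracer (208 GBq/μmol) in 0.3 mL 5% Tween80 buffered saline via warm-water-dilated tail vein. They were decapitated at 2 and 40 min. The blocking group was pretreated with unlabeled inhibitor (2 mg/kg ip, 5% DMSO/5% Tween80 saline) and killed at 40 min. Cortex, cerebellum, hypothalamus and rest of brain were weighed and gamma-counted, decay-corrected against dose standards. Injected dose was corrected for tail residue.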

MAGL [3] = test: Ex vivo blood radioactivity retention and pharmacological blocking in mice; set-up: species or system mouse (male C57BL/6)
Summary of the method: as §1

hMAGL = details: read-out: hMAGL IC50; human enzyme; cited from earlier work
hFAAH = details: read-out: hFAAH IC50; human enzyme; cited from earlier work

SMILES | whole brain uptake (MAGL [1]) | IC50 (hMAGL) [nM] | IC50 (hFAAH) [nM] | also measured
O=[11C](OC(C(F)(F)F)C(F)(F)F)N1CCC(C(O)(c2ccc3c(c2)OCO3)c2ccc3c(c2)OCO3)CC1 [[^11C]7] | 0.34–0.67 SUV |  |  | attenuation of brain uptake by pretreatment with unlabeled compound (MAGL [1]; mice, unlabeled inhibitor 2 mg/kg ip 30 min before radiotracer, 40 min post injection): not significantly attenuated; brain radioactivity uptake (MAGL [2]; conscious rats, iv tail vein, 2 and 40 min post injection, brain regions): 0.44–0.71 SUV; blocking of brain uptake by pretreatment with unlabeled inhibitor (MAGL [2]; rats, unlabeled 7 2 mg/kg ip before radiotracer, 40 min post injection): not blocked by pretreatment with unlabeled 7
O=[11C](N1CCC(C(c2ccc3c(c2)OCO3)c2ccc3c(c2)OCO3)CC1)n1cncn1 [[^11C]18] | 0.65–0.82 SUV |  |  | reduction of brain retention in blocked group (MAGL [1]; mice, unlabeled inhibitor 2 mg/kg ip 30 min before radiotracer, 40 min post injection, p < 0.05): 42%; specific to non-specific binding ratio (MAGL [1]; mouse brain, estimated from 42% reduction in blocked group): 0.71; retention in blood (MAGL [3]; iv tail vein, 2 and 40 min post injection): 1.1–1.5 SUV; reduction of blood binding upon pharmacological blockade (MAGL [3]; unlabeled inhibitor 2 mg/kg ip 30 min before radiotracer, 40 min post injection): 71%
O=C(OC(C(F)(F)F)C(F)(F)F)N1CCC(C(O)(c2ccc3c(c2)OCO3)c2ccc3c(c2)OCO3)CC1 [compound 7] |  | 5.9 | > 50000 | 
O=C(N1CCN(C(c2ccccc2)c2ccccc2)CC1)n1nnc2ccccc21 [compound 12] |  |  | 562 | 
O=C(N1CCC(C(c2ccc3c(c2)OCO3)c2ccc3c(c2)OCO3)CC1)n1cncn1 [compound 18] |  | 0.36 | 4800 | 
